These results are taken from ChEMBL document CHEMBL1128281 (J Med Chem, 1995).

Experiment [1] concerns Rattus norvegicus. Description: Side effect liability of compound at intraperitoneal dose of 20 mg/kg on 13.7 (A9 units)dopamine neurons in the nigrostriatal in rat. In kind it is functional. Put shortly: (§1)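 Male Wistar rats (280–360 g) were dosed ip once daily for 21 days with compound suspended in distilled water plus 1 drop Tween 80; vehicle rats served as controls. Sampling began 2 h after the last dose under chloral hydrate anesthesia (400 mg/kg ip). Spontaneously active A9 and A10 dopamine units were counted per 12 tracks. Groups were compared by one-way ANOVA with Newman–Keuls post hoc.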

In experiment [2] the test system is Rattus norvegicus. Briefly: Pole climb escape failures of rats was determined after 1 hr of intraperitoneal administration of the compound. The format is functional. The note with it: ip. A digest of the protocol:
(§2)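 Male Long Evans rats trained to 80% avoidance in a discrete-trial signaled pole-climb paradigm: 25 trials per 50 min session, maximum 26 s of shock per trial. Distilled water or drug was given ip, 6 per dose group, at a 60 min pretreatment. Avoidance responses and escape failures were compared with water controls. ED50 by linear regression.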

For experiment [3], the system named is Rattus norvegicus. Description: Intracranial self stimulation in rat was determined after 1 hr of intraperitoneal administration of the compound. In kind it is functional. The note with it: ip. A digest of the protocol:
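Male Wistar rats (300–400 g) with chronic electrodes in the medial forebrain bundle at the preoptic level, trained after 2 weeks of recovery to lever-press for biphasic square-wave pulse trains. Once baseline responding was stable, drug was given (3–6 per dose group) and compared with nondrug controls. ED50 was calculated by linear regression on percent change from control.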

In experiment [4] the test system is Rattus norvegicus. Briefly: Antipsychotic efficacy of compound at intraperitoneal dose of 20 mg/kg on 1.8 (A10 units) dopamine neurons in the mesolimbic region of rat. In kind it is functional. A digest of the protocol: as §1
Experiment [5] deals with Rattus norvegicus. Briefly: Induction of catalepsy in rats was determined after 1 hr of intraperitoneal administration at 80 mg/kg. In kind it is functional. A digest of the protocol: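 Male Wistar rats (150–250 g, 6–10/dose group) were dosed ip with compound or distilled water. Every hour for 6 h after dosing, the forepaws were placed on an elevated wooden bar, and a rat was scored cataleptic if the paws stayed on the bar for 60 s.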

For experiment [6], the system named is Rattus norvegicus. Description: Pole climb avoiding activity in rats was determined after 1 hr of intraperitoneal administration of the compound. In kind it is functional. Conditions: ip. Put shortly: as §2
In experiment [7] the test system is Rattus norvegicus. Briefly: Social interaction of rats was determined after 1 hr of intraperitoneal administration at 10 mg/kg. In kind it is functional. A digest of the protocol: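 Pairs of male Wistar rats (200–275 g) were acclimated to the arena for 8 min on two consecutive days. On day 3, unfamiliar rats (six pairs/group) got drug or vehicle, and 30 or 60 min later they were paired and observed for 5 min. Social interaction time and total activity were compared with controls by one-way ANOVA and Duncan's test.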

For experiment [8], the species on record is Rattus norvegicus. Description: Ability to block apomorphine-induced stereotypy in rats. In kind it is functional. Put shortly:
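Male Wistar rats (150–250 g), 6–10 per dose group, given distilled water or test drug ip; apomorphine 1.5 mg/kg sc 50 min later. Rats were placed singly in cages and scored 10 min afterwards for continuous stereotyped licking or sniffing. Inhibition was the number of animals protected versus controls. ED50 was obtained by probit analysis.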

Experiment [9] relates to Rattus norvegicus. Briefly: Antagonistic activity administered intraperitoneally on head twitches induced by 5- HTP. The format is functional. Conditions: ip. A digest of the protocol:
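Male Wistar rats (180–280 g), groups of eight. L-5-HTP given ip (240 mg/10 mL distilled water with Tween 80); compounds given ip 30 min after 5-HTP. At 60 min post-5-HTP, head twitches were counted for 10 min per rat under white noise, then expressed as percent change from vehicle. Dose–response used 3–4 dose groups; ED50 by linear regression.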

For another experiment, the species on record is Mus musculus. Description: Ability to inhibit apomorphine-induced climbing behavior in mice. The format is functional. A digest of the protocol: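 Male CD-1 mice (18–30 g) were adapted for 1 h in wire-mesh cages, 8 per dose group. Distilled water or drug was given ip 30 or 60 min before apomorphine 1.5 mg/kg sc.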
For experiment [10], the system named is Rattus norvegicus. Briefly: Antipsychotic efficacy of compound at intraperitoneal dose of 0.5 mg/kg on 6.8 (A10 units) dopamine neurons in the mesolimbic region of rat. The format is functional.
The test system of experiment [11] is Rattus norvegicus. Description: Induction of catalepsy in rats was determined after 2 hr of intraperitoneal administration of the compound. In kind it is functional. The note with it: ip. Put shortly:
(§3)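 Male Wistar rats (150–250 g), 6–10 per dose group, dosed ip with distilled water or drug. Each hour for 6 h, forepaws were placed on an elevated wooden bar; remaining there 60 s counted as cataleptic.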

Experiment [12] relates to Rattus norvegicus. Description: Social interaction of rats was determined after 1 hr of intraperitoneal administration at […]. In kind it is functional.
For experiment [13], the system named is Rattus norvegicus. Description: Side effect liability of compound at intraperitoneal dose of 0.5 mg/kg on 6.2 (A9 units)dopamine neurons in the nigrostriatal in rat. The format is functional.
Experiment [14] deals with Rattus norvegicus. Briefly: Social interaction of rats was determined after 1 hr of intraperitoneal administration at 1 mg/kg. The format is functional. Put shortly: (§4)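 Pairs of male Wistar rats (200–275 g) were acclimated to the arena for 8 min on two days. On day 3, unfamiliar pairs were formed, six pairs per group, and dosed with drug or vehicle. Interaction time and total activity were compared by one-way ANOVA with Duncan's test.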

Experiment [15] has as its system Rattus norvegicus. Description: Induction of catalepsy in rats was determined after 1 hr of intraperitoneal administration of the compound. In kind it is functional. Conditions: ip. A digest of the protocol:
as §3

Experiment [16] concerns Rattus norvegicus. Briefly: Side effect liability of compound at intraperitoneal dose of 5 mg/kg on 16.1 (A9 units)dopamine neurons in the nigrostriatal in rat. The format is functional.
For experiment [17], the system named is Rattus norvegicus. Description: Side effect liability of compound at intraperitoneal dose of 10 mg/kg on 16.1 (A9 units) dopamine neurons in the nigrostriatal in rat. In kind it is functional.
The target in experiment [18] is 5-hydroxytryptamine receptor 2A (Bos taurus, UniProt Q75Z89). Briefly: Binding affinity against 5-hydroxytryptamine 2 receptor was determined using [ [3H]spiperone radioligand.
For experiment [19], the system named is Rattus norvegicus. Description: Antipsychotic efficacy of compound at intraperitoneal dose of 10 mg/kg on 6.1 (A10 units)dopamine neurons in the mesolimbic in rat. The format is functional.
Experiment [20] deals with Rattus norvegicus. Briefly: Antipsychotic efficacy of compound at intraperitoneal dose of 5 mg/kg on 6.1 dopamine neurons in the mesolimbic (A10) units in rat. In kind it is functional.
Experiment [21] addresses T1, 5-hydroxytryptamine receptor 1A (Mus musculus, UniProt Q64264).
T1 sequence (Q64264 whole entry): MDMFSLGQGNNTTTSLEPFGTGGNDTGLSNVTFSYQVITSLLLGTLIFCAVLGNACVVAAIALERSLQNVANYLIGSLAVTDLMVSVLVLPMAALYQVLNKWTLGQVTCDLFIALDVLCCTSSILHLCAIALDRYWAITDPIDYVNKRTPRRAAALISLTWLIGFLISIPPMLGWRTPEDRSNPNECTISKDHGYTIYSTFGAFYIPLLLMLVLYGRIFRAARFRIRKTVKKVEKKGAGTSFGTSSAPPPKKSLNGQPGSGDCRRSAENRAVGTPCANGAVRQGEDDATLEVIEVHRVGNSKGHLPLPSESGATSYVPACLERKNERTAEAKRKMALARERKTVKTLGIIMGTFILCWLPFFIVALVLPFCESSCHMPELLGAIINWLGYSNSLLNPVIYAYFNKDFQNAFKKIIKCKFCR
Description: Binding affinity against 5-hydroxytryptamine 1A receptor was determined using [3H]-8-OH-DPAT radioligand.

The target of experiment [22] is Serotonin 2 (5-HT2) receptor (Rattus norvegicus, UniProt P30994+P08909+P14842). Description: Affinity for 5-hydroxytryptamine 2 receptor binding sites by its ability to displace [3H]spiperone from rat frontal cortex.
Experiment [23] deals with Rattus norvegicus. Description: Intracranial self stimulation in rat was determined after 1 hr of oral administration of the compound. In kind it is functional.
The target in experiment [24] is Sigma non-opioid intracellular receptor 1 (Homo sapiens, UniProt Q99720). Description: Binding affinity against sigma receptor using [3H]-( +)-SKF10,047 radioligand.
In the next experiment the target is D(1A) dopamine receptor (Mus musculus, UniProt Q61616). Description: Binding affinity against Dopamine receptor D1 was determined using [3H]SCH-23390 radioligand.
The target of experiment [25] is Muscarinic acetylcholine receptor M3 (Rattus norvegicus, UniProt P08483). Description: Binding affinity against Muscarinic acetylcholine receptor using [3H]quinuclidinyl benzilate.
For experiment [26], the system named is Rattus norvegicus. Briefly: Social interaction of rats was determined after 1 hr of intraperitoneal administration at 0.5 mg/kg. The format is functional. A digest of the protocol: as §4

Usually ED50 stands for the dose at which the effect has come halfway, by size or by number of responders. Low values mean greater potency, high ones weaker potency. As usually defined, the IC50 is the point on the concentration scale where inhibition reaches its midpoint.

5-hydroxytryptamine receptor 2A, sequence (Q75Z89 whole entry): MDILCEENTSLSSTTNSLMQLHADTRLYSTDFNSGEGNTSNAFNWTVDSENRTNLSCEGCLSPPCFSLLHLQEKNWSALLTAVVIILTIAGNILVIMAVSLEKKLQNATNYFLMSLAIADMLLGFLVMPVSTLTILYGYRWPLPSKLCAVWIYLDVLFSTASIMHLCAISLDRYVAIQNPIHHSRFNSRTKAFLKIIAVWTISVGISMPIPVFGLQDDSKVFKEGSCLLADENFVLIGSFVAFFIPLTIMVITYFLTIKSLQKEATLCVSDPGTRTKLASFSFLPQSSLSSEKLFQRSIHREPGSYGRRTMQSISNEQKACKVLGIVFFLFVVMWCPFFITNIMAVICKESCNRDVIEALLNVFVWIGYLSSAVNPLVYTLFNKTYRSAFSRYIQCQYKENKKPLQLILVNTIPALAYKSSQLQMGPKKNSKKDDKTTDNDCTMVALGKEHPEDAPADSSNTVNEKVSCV
Muscarinic acetylcholine receptor M3, sequence (P08483 whole entry): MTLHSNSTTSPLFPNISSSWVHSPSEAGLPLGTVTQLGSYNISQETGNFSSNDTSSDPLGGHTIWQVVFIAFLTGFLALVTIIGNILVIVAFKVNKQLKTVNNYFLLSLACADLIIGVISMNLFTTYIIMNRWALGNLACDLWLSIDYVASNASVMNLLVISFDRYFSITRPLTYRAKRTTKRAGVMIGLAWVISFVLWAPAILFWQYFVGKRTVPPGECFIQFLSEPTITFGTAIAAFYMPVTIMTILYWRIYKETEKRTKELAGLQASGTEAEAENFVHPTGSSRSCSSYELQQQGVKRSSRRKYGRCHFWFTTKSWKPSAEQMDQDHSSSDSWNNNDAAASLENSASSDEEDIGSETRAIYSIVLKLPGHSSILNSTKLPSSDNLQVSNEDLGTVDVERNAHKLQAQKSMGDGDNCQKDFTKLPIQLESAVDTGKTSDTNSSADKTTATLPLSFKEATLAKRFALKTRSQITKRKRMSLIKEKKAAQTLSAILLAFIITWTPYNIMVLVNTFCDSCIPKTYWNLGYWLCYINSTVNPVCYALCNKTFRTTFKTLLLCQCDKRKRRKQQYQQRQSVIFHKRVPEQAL
Sigma non-opioid intracellular receptor 1, sequence (Q99720 whole entry): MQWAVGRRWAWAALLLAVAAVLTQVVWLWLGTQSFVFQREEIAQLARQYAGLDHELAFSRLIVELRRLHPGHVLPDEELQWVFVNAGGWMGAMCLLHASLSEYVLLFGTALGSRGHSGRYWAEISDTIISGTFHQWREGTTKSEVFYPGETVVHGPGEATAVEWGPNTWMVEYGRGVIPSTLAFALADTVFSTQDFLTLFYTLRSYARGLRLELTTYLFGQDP
D(1A) dopamine receptor, sequence (Q61616 whole entry): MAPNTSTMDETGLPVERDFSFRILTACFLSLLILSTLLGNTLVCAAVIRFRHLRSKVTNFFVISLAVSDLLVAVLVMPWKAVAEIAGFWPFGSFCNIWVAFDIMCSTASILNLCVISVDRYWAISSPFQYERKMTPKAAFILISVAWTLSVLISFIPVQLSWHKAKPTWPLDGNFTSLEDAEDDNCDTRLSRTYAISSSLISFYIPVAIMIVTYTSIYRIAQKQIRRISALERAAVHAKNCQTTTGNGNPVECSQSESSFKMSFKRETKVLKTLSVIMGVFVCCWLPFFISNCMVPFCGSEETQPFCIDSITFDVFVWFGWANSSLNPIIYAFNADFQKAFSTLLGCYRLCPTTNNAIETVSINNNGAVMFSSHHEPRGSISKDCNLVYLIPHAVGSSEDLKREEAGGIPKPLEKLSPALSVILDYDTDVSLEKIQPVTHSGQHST

On to `CN1CCN(C2=Nc3cc(Cl)ccc3Nc3ccccc32)CC1` [CLOZAPINE], for which the Change is reported as 37% in the experiment with Rattus norvegicus [1] and -79% with Rattus norvegicus [4]. Also, the ED50 is 29.3 mg/kg in the experiment on Rattus norvegicus [2]; 7.4 mg/kg with Rattus norvegicus [3]; 11.3 mg/kg in the experiment on Rattus norvegicus [6]; over 40 mg/kg in the experiment filed under Rattus norvegicus [8]; 0.43 mg/kg in the experiment with Rattus norvegicus [9]. For the same compound, the Activity stood at 0% with Rattus norvegicus [5] and 39% with Rattus norvegicus [7].
For the compound `O=C(CCCN1CCC(O)(c2ccc(Cl)cc2)CC1)c1ccc(F)cc1` [HALOPERIDOL], the ED50 with Rattus norvegicus [2] worked out at 0.22 mg/kg; in the experiment listed under Mus musculus, 0.11 mg/kg; in the experiment on Rattus norvegicus [3], 0.077 mg/kg; in the experiment with Rattus norvegicus [6], 0.043 mg/kg; in the experiment with Rattus norvegicus [11], 0.65 mg/kg; in the experiment listed under Rattus norvegicus [8], 0.6 mg/kg. For the same compound, the 50% effect level in the experiment with Rattus norvegicus [9] (ED50) was put at a dose of 0.29 mg/kg. Further, the Change in the experiment on Rattus norvegicus [10] is -35%; with Rattus norvegicus [13], -30%. For the same compound, in the experiment with Rattus norvegicus [12], the Activity is -26%.
For the compound `COc1cc(C(C)=O)ccc1OCCCN1CCC(c2noc3cc(F)ccc23)CC1` [ILOPERIDONE], the Activity in the experiment on Rattus norvegicus [14] was found to be 31%. Besides, the ED50 stood at 30.7 mg/kg in the experiment with Rattus norvegicus [15]; 5.2 mg/kg in the experiment on Rattus norvegicus [2]; 0.095 mg/kg in the experiment filed under Mus musculus; 0.15 mg/kg with Rattus norvegicus [3]; 0.7 mg/kg in the experiment with Rattus norvegicus [6]; 34.8 mg/kg in the experiment listed under Rattus norvegicus [8]. In addition, the ED50 in the experiment on Rattus norvegicus [23] was 1.03 mg/kg; with Rattus norvegicus [9] it was 0.07 mg/kg. The Change is reported as 81% with Rattus norvegicus [16], 45% in the experiment on Rattus norvegicus [17], -40% with Rattus norvegicus [19] and -41% in the experiment with Rattus norvegicus [20]. Besides, the IC50 in experiment [18] is 9 nM; in [21], 210 nM; in [22], 9 nM; in [24], 64 nM; at D(1A) dopamine receptor, 750 nM; in [25], over 1000 nM.
On to `Cc1nc2n(c(=O)c1CCN1CCC(c3noc4cc(F)ccc34)CC1)CCCC2` [RISPERIDONE], for which the ED50 with Rattus norvegicus [15] turned out to be 5.7 mg/kg; with Rattus norvegicus [2], 1.3 mg/kg; in the experiment listed under Mus musculus it was 0.062 mg/kg; in the experiment on Rattus norvegicus [3], 0.13 mg/kg; in the experiment with Rattus norvegicus [6], 0.48 mg/kg; in the experiment listed under Rattus norvegicus [8], 3.2 mg/kg. Further, the Activity in the experiment with Rattus norvegicus [26] came to 27%.
